# Bioassay records (PubChem BioAssay)
# This is a sample that favours compounds with a hit; in the whole collection about 2.6% have one here.
# VLA-4 inh – inhibition in a human VLA-4 binding assay. P13612. VLA-4 expressing cells, ligand binding flow cytometry. inhibition, % (about 7 µM as worked out from the volumes in the protocol). 0.2% of 330,000 active. AID 2557; in the data active means inhibition above about 50%
# Rce1 inhib – blocks yeast Ras-converting enzyme; AID 2563; 0.27% of 290,000 active; calls only; yeast membranes, quenched prenylated peptide cleavage fluorescence; Q03530;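 active means fall in fluorescence gain of 50% or more versus controls, with final raw signal at or below 3038400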;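 further: plate controls were neutral control wells for no effect and wells lacking membranes for full effect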
# Target sequence (Q03530 whole entry, looked up): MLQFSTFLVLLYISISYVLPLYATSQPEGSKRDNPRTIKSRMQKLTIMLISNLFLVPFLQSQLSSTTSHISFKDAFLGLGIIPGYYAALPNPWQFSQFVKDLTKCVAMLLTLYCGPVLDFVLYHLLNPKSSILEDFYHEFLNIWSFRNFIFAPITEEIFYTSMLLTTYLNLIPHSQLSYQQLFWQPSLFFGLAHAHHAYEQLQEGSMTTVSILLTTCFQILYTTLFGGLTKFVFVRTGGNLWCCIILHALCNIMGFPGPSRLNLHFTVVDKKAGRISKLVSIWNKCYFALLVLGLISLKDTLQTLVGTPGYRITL
# Platelet DG rel – modulates dense granule release in human platelets | human platelet-rich plasma, SFLLRN dense granule ATP release, luminescence | inhibition, %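 (compounds screened at 7.5 µM in platelet-rich plasma)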 | 0.22% of 300,000 active;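 active means mean replicate score, as percent of positive control, at or above 50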
# TAAR1 antagonist – human TAAR1 antagonism; Q96RJ0; CHO RD-HGA16 TAAR1, Fluo-8 calcium fluorescence, antagonist; inhibition, % at 3 µM; 1.5% of 360,000 active;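 active means inhibition above a per-plate cutoff, the mean inhibition of test compounds on that plate plus 3 SD, cut at about 49% in these data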;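 further: 0% = DMSO plus EC80 beta-PEA response and 100% = DMSO alone without agonist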
# Target sequence (Q96RJ0 whole entry, looked up): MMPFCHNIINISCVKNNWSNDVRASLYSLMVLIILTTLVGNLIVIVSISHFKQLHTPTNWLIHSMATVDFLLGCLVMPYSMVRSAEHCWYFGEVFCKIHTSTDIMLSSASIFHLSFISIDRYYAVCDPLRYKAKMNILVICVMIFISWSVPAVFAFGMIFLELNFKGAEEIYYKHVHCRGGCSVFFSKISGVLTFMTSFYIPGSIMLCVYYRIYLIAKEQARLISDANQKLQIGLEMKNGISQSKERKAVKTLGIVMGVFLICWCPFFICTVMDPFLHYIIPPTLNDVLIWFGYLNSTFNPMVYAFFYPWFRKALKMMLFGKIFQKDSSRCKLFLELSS
#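 Material: CHO RD-HGA16 cells bearing hTAAR1; compound dosing: one-point dosing, 3 µM nominal final; schedule: dye loading 75 min at 37 °C, then 30 min room temperature; measured by: calcium fluorescence with Fluo-8; control set: vehicle and agonist controls; replication: n of 1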
# TAAR1 ag – agonists of human TAAR1; CHO RD-HGA16 TAAR1, Fluo-8 calcium fluorescence; vehicle wells 0%, saturating PEA agonist 100%; Q96RJ0; activation, % at 3 µM; 0.99% of 360,000 active; AID 624467;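 active means activation above the mean activation of all test compounds in the run plus 3 SD, cut at about 38% in these data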
#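 Benchmarks: low control DMSO, high control PEA (EC100); System: CHO RD-HGA16 cells carrying human TAAR1 plus Gα16; Detection: Fluo-8 fluorescence, 5 s baseline then 140 s kinetic read; Schedule: 17-24 h plating, Fluo-8 75 min 37 °C, 30 min RT; Read-out basis: % activation from peak over basal fluorescence ratio, DMSO-to-PEA scaled.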
# TAAR1 nonsel count – nonselective antagonism, TAAR1 counter-screen; counterscreen cell line, calcium fluorescence, antagonist mode; inhibition, % at 3 µM; AID 651780; shares compounds with TAAR1 antagonist; 77% of 2,400 active; in the data active means inhibition above about 22%;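 further: CHO-Ga16 host cells stimulated with ATP at an EC80 level; 0% = agonist EC80 plus vehicle and 100% = vehicle without agonist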
# TAAR1 antag conf – confirmation of human TAAR1 antagonists; TAAR1-expressing cells, fluorescence antagonist read-out; shares compounds with TAAR1 antagonist; inhibition, % at 3 µM; 40% of 2,400 active; in the data active means inhibition above about 49%;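 further: CHO-Ga16 host cells challenged with agonist PEA near its EC80; 0% = agonist at EC80 plus vehicle and 100% = vehicle with no agonist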
# Ga16 ag counter – nonselective Ga16 agonist in TAAR1 antagonist counter-screen | Ga16-expressing cells, calcium fluorescence, agonist counterscreen | activation, % at 3 µM | 18% of 2,400 active | shares compounds with TAAR1 antagonist; in the data active means activation above about 12%;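 further: 0% = vehicle wells and 100% = saturating stimulus response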
# TAAR1 ag counter – TAAR1 agonism, antagonist counter-screen; hTAAR1 cell line, fluorescence activation, agonist mode; shares compounds with TAAR1 antagonist; 2% of 2,400 active; activation, % at 3 µM; in the data active means activation above about 37%;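 further: CHO cells stably expressing TAAR1 with calcium dye readout; 0% = DMSO vehicle and 100% = full agonist response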
# Starred values were filed as active, the others as inactive; i = inactive; · = not tested or not shown; + = active, no number.
SMILES,VLA-4 inh,Rce1 inhib,Platelet DG rel,TAAR1 antagonist,TAAR1 ag,TAAR1 nonsel count,TAAR1 antag conf,Ga16 ag counter,TAAR1 ag counter
CC(C)(C)NC(=O)NC(=O)COC(=O)Cc1coc2ccc3ccccc3c12,19,i,4,52*,7,24*,28,4,2
COc1ccc(OC)c(-c2nnc(SCC(=O)N3CCCC3)o2)c1,4,i,-24,-17,1,·,·,·,·
O=C1CCCC(=O)N1CCCCCCN1C(=O)CCCC1=O,·,·,·,-8,2,·,·,·,·
CCCc1cc(=O)[nH]c(SCc2cc(=O)oc3cc(C)c(C(C)C)cc23)n1,10,i,-10,103*,-3,16,1,3,5
CC(C)(C)NC(=O)C(c1cc2ccccc2o1)n1c(-c2ccc(-c3ccccc3)cc2)nc2ccccc21 (stereo not drawn),·,·,·,-47,2,·,·,·,·
COc1ccc(-c2csc(N3CCN(c4cc(C)nc5ccccc45)CC3)n2)cc1OC,12,i,-11,60*,7,27*,43,6,7
CCOc1ccc(NC(=O)CN(C)C(=O)c2cn(-c3ccc(F)cc3)nc2-c2cccc(OC)c2)cc1OCC,-3,i,-2,70*,8,33*,38,6,1
CSC[C@H]1CN(Cc2cccnc2)C(=O)[C@@H]1CC(=O)Nc1ccc(Br)cc1,·,·,·,-28,1,·,·,·,·
COc1ccc(-c2cc(C(=O)Nc3ccc(O)cc3)c3ccccc3n2)cc1OC,3,i,33,62*,17,33*,48,11,9
CC(C)(C)c1nnc(N/N=C/c2ccccc2O)n(N)c1=O,-20,i,15,59*,25,42*,64*,19*,17
O=C1CCc2cc(S(=O)(=O)NC3CCCCC3)cc3c2N1CC3,-10,i,1,-33,3,·,·,·,·
C=CCOC(=O)C(=O)/C=C/c1c(C)n(C)n(-c2ccccc2)c1=O,19,i,-3,4,2,·,·,·,·
O=C(NCCc1ccc(Cl)cc1)c1ccc(CS(=O)Cc2ccccc2Cl)o1 (stereo not drawn),-2,i,-1,60*,9,29*,40,9,8
Cn1nc(C(F)(F)F)c(-c2ccccc2)c1NC(=O)CCC(=O)O,19,i,-4,-12,3,·,·,·,·
CCSc1nc2ccccc2c(=O)n1CCc1ccc(OC)c(OC)c1,-5,i,3,61*,4,30*,44,4,7
COc1cccc(NC(=S)NCc2ccccc2)c1,-14,i,-1,16,-1,·,·,·,·
Cc1ccc(NC(=O)c2cc(S(=O)(=O)N(C)C)ccc2N2CCCC2)cc1F,17,i,9,-39,-1,·,·,·,·
CC(C)(C)NC(=O)CCN(/N=C/c1ccccc1O)C1=NS(=O)(=O)c2ccccc21,4,i,-5,59*,19,25*,44,12*,11
O=C(O)c1ccc(N/N=C/C2=C(N3CCOCC3)C(=C\c3ccccc3)/CC2)cc1,-22,i,2,82*,14,51*,65*,9,8
COC(=O)c1ccc(-c2c(-c3ccccc3)ncc3cc(F)ccc23)cc1,-6,·,·,11,3,·,·,·,·
COc1ccc(NC(=O)C2CCCN(S(=O)(=O)c3cccc4cccnc34)C2)c(OC)c1 (stereo not drawn),3,i,6,65*,7,23*,29,7,7
COc1ccc(C(=O)Nc2cccc(/C=C/c3nc4ccccc4c(=O)[nH]3)c2)cc1,-1,i,4,55*,13,16,38,7,4
CCCCNc1c(-c2ccc(SC3CCCCC3)c(OC)c2)nc2ccc(C)cn12,-46,·,·,74*,2,36*,36,0,0
C=C(C)COc1ccc(-c2[nH]ncc2-c2ccc(OC)cc2)c(O)c1,12,i,-7,19,-1,·,·,·,·
C=CCNC(=O)NC(=O)Cn1c(=O)c2c(ncn2CC)n(Cc2ccccc2)c1=O,6,i,8,-17,0,·,·,·,·
SMILES,VLA-4 inh,Rce1 inhib,Platelet DG rel,TAAR1 antagonist,TAAR1 ag,TAAR1 nonsel count,TAAR1 antag conf,Ga16 ag counter,TAAR1 ag counter
COc1ccccc1C(=O)C1CCCN(C(=O)c2ccco2)C1 (stereo not drawn),-11,i,4,-23,-4,·,·,·,·
CCCC(=O)N1CCCC1(C)C(=O)Nc1cccc(OC(C)C)c1 (stereo not drawn),·,·,·,-15,1,·,·,·,·
CCC(=O)Nc1ccccc1Sc1ncnc2scc(-c3ccccc3)c12,3,i,6,-15,1,·,·,·,·
O=C(Nc1cccc(Cl)c1)c1ccccc1NC(=O)C1CCCCC1C(=O)O (stereo not drawn),-5,i,-2,-6,3,·,·,·,·
CCNC(=S)N/N=C/c1cccc(OCc2c(F)cccc2Cl)c1,4,i,6,57*,6,13,47,11,12
COc1ccc(-c2csc(NC(=S)NC(=O)/C=C/c3ccco3)n2)cc1OC,11,i,1,63*,7,29*,57*,7,5
Fc1ccc2cnc(-c3ccccc3)c(-c3ccc(C(F)(F)F)cc3)c2c1,6,·,·,63*,0,9,37,4,-1
COc1ccc(CCn2c(C)cc(C(=O)CSc3nc(N)cc(=O)[nH]3)c2C)cc1,-21,i,-3,51*,20,37*,48,8,6
O=C(Nc1ncccc1O)c1ccc(S(=O)(=O)NCc2ccco2)cc1,·,·,·,9,0,·,·,·,·
CN(CC(=O)Nc1ccc(F)cc1)C(=O)c1cc(-c2cccs2)nn1-c1ccccc1,·,·,·,69*,6,28*,45,6,8
O=C(N/N=C/c1ccc2cccc(OCc3ccccc3)c2n1)c1ccc(Br)cc1,7,i,-5,62*,10,21,47,4,2
CCOc1cc2c(cc1OC)C(c1cccc([N+](=O)[O-])c1)NCC2 (stereo not drawn),-2,i,8,106*,0,4,7,3,6
O=C(COC(=O)c1cccnc1Cl)Nc1ccc(N2CCOCC2)cc1,·,·,·,-18,5,·,·,·,·
CC1=C(C(=O)OCc2ccccc2)C(c2ccccc2)NC(=O)N1CCCCCC(=O)O (stereo not drawn),·,i,2,12,5,·,·,·,·
O=C(NC(=S)Nc1cc(Cl)ccc1Cl)c1ccco1,·,·,·,-23,2,·,·,·,·
CC(C)[C@H](NC(=O)c1ccccc1F)C(=O)NCc1ccc(S(N)(=O)=O)cc1,13,i,0,11,0,·,·,·,·
